Legend:
[1] = biological target: Sigma non-opioid intracellular receptor 1 (Cavia porcellus, UniProt Q60492); experiment: Displacement of [3H](+)-pentazocine from sigma 1 receptor in guinea pig brain membrane; format: cell membranes
How it was run: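 Guinea pig brain (minus cerebella) membranes were homogenized in ice-cold 0.32 M sucrose, pH 7.4, washed in 10 mM Tris-HCl, pH 7.4, and stored at −80 °C. Tritiated (+)-pentazocine (28 Ci/mmol; Kd 1.6 ± 0.3 nM, n = 3) was incubated with test compounds from 10^-11 to 10^-5 M in Tris-HCl, pH 7.4, for 150 min at 37 °C. Haloperidol defined nonspecific binding. Reactions were stopped by filtration through PEI-presoaked glass fiber filters.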

[2] = Displacement of [3H]DTG from sigma 2 receptor in guinea pig brain membrane; format: cell membranes, Cavia porcellus
How it was run: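 Guinea pig brain membranes were incubated with test compounds, with 400 nM (+)-SKF10,047 added to mask σ1 sites. Incubation was in 50 mM Tris-HCl, pH 8.0, for 120 min at room temperature. Reactions were stopped with ice-cold 10 mM Tris-HCl, pH 8.0, and filtered through glass fiber filters presoaked in 0.5% poly(ethylenimine).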

Cavia porcellus = species: Cavia porcellus; experiment: Selectivity for sigma 1 receptor over sigma 2 receptor in guinea pig brain membranes; format: cell membranes; conditions: Membrane

Sequence of Sigma non-opioid intracellular receptor 1 (Q60492 whole entry): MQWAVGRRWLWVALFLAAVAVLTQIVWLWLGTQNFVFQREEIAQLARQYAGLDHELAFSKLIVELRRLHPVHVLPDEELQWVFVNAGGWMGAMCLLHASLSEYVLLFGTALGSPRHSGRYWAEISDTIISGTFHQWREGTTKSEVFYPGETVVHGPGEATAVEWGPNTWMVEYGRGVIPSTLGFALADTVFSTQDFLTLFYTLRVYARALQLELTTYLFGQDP

With `COc1ccc2cc(/C(C)=C/CN(C)C)ccc2c1` the Ki [1] was 21.4 nM, the Ki [2] was 985 nM and the Ratio Ki (Cavia porcellus) was 46.

Compound `C/C(=C\CN(C)Cc1ccccc1)c1ccc2ccccc2c1` has a Ki [1] of 7.88 nM, a Ki [2] of 873 nM and a Ratio Ki (Cavia porcellus) of 111.

Work on `C/C(=C\CN(C)Cc1ccccc1)c1ccc(-c2ccccc2)cc1` yielded a Ki [1] of 6.32 nM, a Ki [2] of 75.7 nM and a Ratio Ki (Cavia porcellus) of 12.

With `CC(CCN(C)C)c1ccc(-c2ccccc2)cc1` (stereo not given) the Ki [1] was 1.02 nM, the Ki [2] was 161 nM and the Ratio Ki (Cavia porcellus) was 158.

Work on `CC(CCN(C)C)c1ccc2cc(O)ccc2c1` (racemic) yielded a Ki [1] of 19 nM, a Ki [2] of 1330 nM and a Ratio Ki (Cavia porcellus) of 70.

`CN(C)CCC(C)(O)c1ccc2ccccc2c1` (racemic) showed a Ki [1] of 25 nM, a Ki [2] of 171 nM and a Ratio Ki (Cavia porcellus) of 6.8.

Work on `C/C(=C\CN(C)C)c1ccc2ccccc2c1` yielded a Ki [1] of 19.8 nM, a Ki [2] of 148 nM and a Ratio Ki (Cavia porcellus) of 7.5.

`CC(CCN(C)Cc1ccccc1)c1ccc(-c2ccccc2)cc1` (stereo not given) gave a Ki [1] of 5.8 nM, a Ki [2] of 591 nM and a Ratio Ki (Cavia porcellus) of 102.

In the case of `C/C(=C\CN(C)C)c1cccc2ccccc12`, the Ki [1] is reported as 102 nM, the Ki [2] is reported as 701 nM and the Ratio Ki (Cavia porcellus) is reported as 6.87.

`CC(CCN(C)C)c1cccc2ccccc12` (stereo not given) showed a Ki [1] of 47.2 nM, a Ki [2] of 205 nM and a Ratio Ki (Cavia porcellus) of 4.3.

`C/C(=C\CN(C)C)c1ccc(-c2ccccc2)cc1` gave a Ki [1] of 1.4 nM, a Ki [2] of 106 nM and a Ratio Ki (Cavia porcellus) of 75.7.

Work on `C/C(=C\CN(C)C)c1ccc2cc(O)ccc2c1` yielded a Ki [1] of 229 nM, a Ki [2] of 1390 nM and a Ratio Ki (Cavia porcellus) of 6.1.

With `CC(CCN(C)Cc1ccccc1)c1ccc2ccccc2c1` (stereo not given) the Ki [1] was 5.4 nM, the Ki [2] was 139 nM and the Ratio Ki (Cavia porcellus) was 25.7.

With `COc1ccc2cc(C(C)CCN(C)C)ccc2c1` (racemic) the Ki [1] was 2.3 nM, the Ki [2] was 60.4 nM and the Ratio Ki (Cavia porcellus) was 26.3.

With `CC(CCN(C)C)c1ccc2ccccc2c1` (stereo not given) the Ki [1] was 1.95 nM, the Ki [2] was 43.8 nM and the Ratio Ki (Cavia porcellus) was 22.5.
